Assay outcomes from PubChem BioAssay.
This is a sample that favours compounds with a hit; in the whole collection about 2.6% have one here.
rRNA inh HTS: inhibitors of bacterial rRNA selective over humanized ribosomes; E. coli WT GFP vs humanized-ribosome RFP mutants, fluorescence, 24 h; stronger effect = lower value; DMSO median 0, no signal -100; GFP signal change (wild-type ribosome), % (test concentration not listed); 350,000 tested, 1.6% active; AID 720706;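 active = significant combined selectivity score with lowered wild-type GFP, culture density cut under 30%, mutant RFP and density less affected; inactive = any of these conditions unmet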
miR122 inh: inhibitors of miR-122 in Huh7 cells; Huh7 miR-122 Renilla luciferase sensor, 48 h; neutral wells = 0, positive control = 100; activation (reporter increase), % at 12.5 µM; 340,000 tested, 0.3% active;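 active = mean replicate activation score at least 90 and every replicate individually at or above 90; inconclusive = only one of the two criteria met; inactive = neither criterion met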;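 also: higher luciferase means less miR-122 activity so hits act as miR-122 inhibitors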
Vif inh: inhibitors of HIV Vif. HEK293T cells, Vif self-association by quenched fluorescence, imaging, 24 h. inhibition, % at 7.49 µM. 340,000 tested, 0.35% active. AID 602346; in the data active = inhibition above about 50%, passing the limit was not always enough; inconclusive = no clear call, values can overlap the other calls; inactive = below about 31%
FN deposit inh: fibronectin deposition inhibition | AID 743247 | AH1F fibroblasts, Alexa488-fibronectin deposition fluorescence, overnight | 350,000 tested, 0.086% active | inhibition, % at 12.6 µM;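 active = mean inhibition across replicates of 30% or more, regardless of how many single replicates reach that level; inconclusive = mean under 30% yet at least half of replicates reach 30%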;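 also: positive control wells lacked labelled fibronectin entirely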
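material = AH1F fibroblast monolayer depositing Alexa488-labelled fibronectin into matrix | amount = 10000 AH1F cells/well | buffer or medium = DMEM plus 2% serum, read in PBS | incubation = 1 h cell adhesion before compound, then overnight fibronectin incubation | detection = fluorescence at 485 nm excitation, 525 nm emission | evaluation = percent inhibition as loss of matrix-bound fibronectin fluorescence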
HIV Env fusion: HIV envelope-mediated fusion inhibition; inhibition, % at 12.3 µM; HeLa-JRFL Env/CEM21 cell fusion, luciferase; 360,000 tested, 1.1% active;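 active = mean replicate inhibition score of at least 50 and every replicate individually at or above 50; inconclusive = only one of the two criteria met; inactive = mean below 50 and not all replicates reaching 50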;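 also: 0% = plate neutral controls and 100% = maraviroc near 300 nM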
S100A4 inh HTS: blocks human S100A4 binding to myosin IIA peptide; inhibition, % at 10.7 µM; 360,000 tested, 0.14% active; S100A4/TAMRA-MyoIIA peptide fluorescence polarization; AID 652163;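 active = mean inhibition of at least 70% across replicates, with every replicate also reaching that level; inconclusive = mean inhibition reaches 70% but some replicates fall short; inactive = mean inhibition below 70%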
Target sequence (P26447 whole entry, looked up): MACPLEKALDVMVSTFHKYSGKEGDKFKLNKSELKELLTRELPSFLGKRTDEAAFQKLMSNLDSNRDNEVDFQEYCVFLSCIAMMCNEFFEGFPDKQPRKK
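Assay system: human S100A4 monomer with TAMRA-labelled myosin IIA peptide / Buffer or medium: Calcium-containing HEPES buffer, pH 7.2 / Reagent: TAMRA-labelled myosin IIA heavy-chain peptide probe, 5 nM / Compound: one dose per compound / Timing: polarization read 5 min after assay mix addition, stable 5–60 min / Benchmarks: neutral control DMSO, positive control TFP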
* hit, by the source's call; ? = inconclusive; nt = no result given; [ ] = remark or other dose.

SMILES	rRNA inh HTS	miR122 inh	Vif inh	FN deposit inh	HIV Env fusion	S100A4 inh HTS
Cc1ccc(S(=O)(=O)N(C)C[C@H]2Oc3cc(C#Cc4ccncc4)ccc3S(=O)(=O)N([C@@H](C)CO)C[C@H]2C)cc1	nt	-13[16.7 µM]	nt	nt	nt	-28
COc1cc(/C=C2/CCC/C(=C\c3cc(O)c(OC)c(Cl)c3)C2=O)cc(Cl)c1O	nt	113*	7	26	27	nt
CO[C@H]1CN(C)C(=O)c2cc(NC(C)=O)ccc2OC[C@H](C)N(Cc2ccccn2)C[C@H]1C	-1	-3[16.7 µM]	nt	5	nt	141*
COc1ccc(S(=O)(=O)N(C)C[C@H]2Oc3ccc(NC(=O)Cn4cnnn4)cc3CC(=O)N([C@@H](C)CO)C[C@H]2C)cc1	0	0[16.7 µM]	nt	nt	-19[16.7 µM]	38
Cc1cc(NC(=O)NC(=O)c2cccc(OC(F)(F)C(F)F)c2)n[nH]1	nt	1	-5	1	-51	nt
CO[C@H]1CN(C)C(=O)c2ccc(NC(=O)c3cc(C)on3)cc2OC[C@H](C)N(C(C)=O)C[C@H]1C	0	-6[16.7 µM]	nt	-10	4[16.7 µM]	10
CC(C)C(=O)Nc1ncc(Cc2ccc(Cl)cc2)s1	-28*	nt	-4	3	-2	-5
COCCn1c(=S)[nH]c2cc(C(=O)N3CCc4ccccc43)ccc2c1=O	nt	-2	-17	nt	80*	nt
CC(=O)c1c(C)[nH]c(C(=O)OCCCCN2C(=O)c3ccccc3C2=O)c1C	nt	-34	-17	1	98*	nt
COc1ccc(NC(=O)Nc2ccc3c(c2)C(=O)N([C@@H](C)CO)C[C@@H](C)[C@H](CN(C)S(=O)(=O)c2cn(C)cn2)OCCCC[C@@H](C)O3)cc1	-2	0[16.7 µM]	nt	nt	0[16.7 µM]	nt
CCN1C(=O)c2cccc3c(S(=O)(=O)Nc4ncccc4C)ccc1c23	nt	96*	10	-7	-75	nt
C[C@H](CO)N1C[C@H](C)[C@H](CN(C)Cc2ccc(C(=O)Nc3ccccc3N)cc2)Oc2c(NC(=O)C3CCOCC3)cccc2C1=O	1	-6[16.7 µM]	nt	nt	nt	4
C[C@@H]1CN(C)C(=O)Cc2cc(N)ccc2O[C@@H]1CN(C)S(C)(=O)=O	0	nt	nt	-1	nt	nt
O=C(O)CCSc1nc2ccccc2s1	nt	-12	-2	-14	78*	-7
CCC(=O)Nc1ccc2c(c1)C(=O)N(C)C[C@H](OC)[C@@H](C)CN(C(=O)c1ccccc1F)[C@H](C)CO2	-1	10[16.7 µM]	nt	1	-20[16.7 µM]	12
CCCNC(=O)Nc1ccc2c(c1)C(=O)N(C)[C@H]1CC[C@H](CC(=O)Nc3ccccc3C)O[C@@H]1CO2	0	8[16.7 µM]	nt	-5	-7[16.7 µM]	-15
Cc1[nH]c2ccccc2c1/C=N/Nc1nncn1N	-30*	nt	-8	4	-41	-1
CN(C)S(=O)(=O)N1CCCN(S(=O)(=O)N(C)C)CC1	nt	-3	66*	nt	-38	nt
C[C@H]1CN([C@@H](C)CO)C(=O)c2cc(NC(=O)CCC(F)(F)F)ccc2O[C@H]1CN(C)Cc1ccc(C(=O)Nc2ccccc2N)cc1	2	23[16.7 µM]	nt	nt	nt	12
Cc1ccc(Cc2cnc(NC(=O)/C(C#N)=C/c3ccc(-c4ccc([N+](=O)[O-])cc4)o3)s2)cc1	9	-8	89*	5	3	-10
O=C(/C=C/c1ccccc1Cl)NCCc1ccccc1	-26*	8	-13	nt	nt	-5
Cc1ccc(-n2c(C)c([N+](=O)[O-])c3ccc(O)c(CN(C)C)c32)cc1	nt	9	-3	5	62*	nt
O=C(CN1CCOCC1)N[C@H]1CC[C@@H](CCNC(=O)C2CCC2)O[C@@H]1CO	1	-3[16.7 µM]	nt	-5	18[16.7 µM]	34
Cc1noc(C)c1S(=O)(=O)N(C)C[C@H]1Oc2ccc(NC(=O)CCCN(C)C)cc2C(=O)N([C@H](C)CO)C[C@H]1C	-1	2[16.7 µM]	nt	nt	-1[16.7 µM]	-18
O=C(COC(=O)CCC(=O)c1ccc(Cl)cc1)NCc1ccc(F)cc1	-2	-3	3	2	-13	-3
SMILES	rRNA inh HTS	miR122 inh	Vif inh	FN deposit inh	HIV Env fusion	S100A4 inh HTS
COc1cccc(CN2CCN(C(=O)c3cc(-c4cccnc4)nc4ccc(C)cc34)CC2)c1	-27*	nt	-3	-1	1	18
O=C(NC1CCCCC1)N1CC(=O)N2[C@H](C1)[C@@H](c1ccc(-c3cccc(F)c3)cc1)[C@@H]2CO	-35	nt	nt	nt	nt	-3
C[C@H]1CN([C@@H](C)CO)C(=O)Cc2cc(NC(=O)C3CCCCC3)ccc2O[C@H]1CN(C)Cc1ccc2c(c1)OCO2	-4	2[16.7 µM]	nt	nt	-27[16.7 µM]	2
Cc1nc2ccccc2n1CC(=O)NCc1ccccc1	nt	-4	-20	-3	83*	nt
O=C1NC(c2ccccc2)c2c(-c3ccccc3)n[nH]c21 (stereo unspecified)	22	nt	nt	-5	-13	1
CCSc1nnc(-c2ccncc2)o1	nt	-22	20	-6	2	nt
COc1cccc(-c2csc(NC(=O)Nc3ccccc3)n2)c1	-28*	nt	-26	-2	28	-1
CC(C)(CSc1ncccn1)NS(=O)(=O)c1ccccc1	2	10	-10	5	5	2
C[C@H](CO)N1C[C@H](C)[C@H](CN(C)S(=O)(=O)c2ccc(Cl)cc2)Oc2ccc(NC(=O)c3ccncc3)cc2CC1=O	-1	-5[16.7 µM]	nt	nt	nt	-15
CCCOC(c1ccccc1)(c1ccccc1)C(Oc1nc(C)cc(C)n1)C(=O)O (stereo unspecified)	-19*	1	14	0	11	1
CC(=O)Nc1ccc(NC(=O)C(C)OC(=O)C2(c3ccc(Cl)cc3)CCCC2)cc1 (stereo unspecified)	0	nt	-5	-17	-10	1
Cc1noc(C)c1S(=O)(=O)Nc1ccc2c(c1)C(=O)N([C@@H](C)CO)C[C@H](C)[C@@H](CN(C)S(C)(=O)=O)O2	0	-5[16.7 µM]	nt	nt	-20[16.7 µM]	-6
O=C(NC1CCCc2ccccc21)c1ccccc1Br (stereo unspecified)	4	13	60*	nt	nt	-3
COc1ccc(S(=O)(=O)Nc2cccc(C)c2C)c2cccnc12	-1	nt	10	0	19	-2
O=C(Nc1ccccc1F)N1C[C@H]2[C@@H](c3ccccc31)[C@@H](CO)N2C(=O)c1ccccn1	-1	28[16.7 µM]	nt	nt	nt	61
COCn1cnc(-c2ccccc2)c1-c1ccccc1	-28*	-2	3	4	-4	-2
C/C=C/c1cnc2c(c1)C(=O)N([C@H](C)CO)C[C@H](C)[C@@H](CN(C)C(=O)Nc1ccc(OC)cc1)O2	2	7[16.7 µM]	nt	1	-10[16.7 µM]	-1
Cc1noc(C)c1C(c1ccccc1)c1ccccc1	-47*	5	-4	nt	nt	2
